Tests used:
gut microbiota = assay: 16S rRNA analysis of the feces of ICR mice after oral administration; type: in vivo
[1] = cited from earlier work
CYP51 enzyme lysate = CYP51 enzyme lysate (Saccharomyces cerevisiae, UniProt P10614); assay: Enzymatic reaction in recombinant CYP51 enzyme lysate; type: biochemical, Saccharomyces cerevisiae S288C; conditions: NADPH 0.5 mM, 0-4 h
CYP51 = assay: Activity of CYP51 in four standard bacterial strains; type: cell-based, E. faecalis, S. epidermidis, E. cloacae, and E. faecium
Summary of the method: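 The four strains were resuscitated, plate-counted and diluted to equal density. 100 μL culture went into 0.9 mL sterile anaerobic medium, N₂-flushed, sealed and held at 37 °C. Groups were methanol control, 10 μL of 50 mg/mL BBR, or BBR plus 3.5 μg/mL voriconazole. After 48 and 72 h, cells were sonicated and CYP51 activity was measured by sterol 14α-demethylase ELISA kit.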

[2] = Pharmacokinetics of BBR, M1 and M2 in vivo after single oral administration; conditions: ICR mice; for AUC(0-t) / AUC(0-inf) / Cmax / MRT last / MRT inf / half-life: ICR, mouse, plasma, po, 200 mg/kg, two-compartment model, mean ± SD; for AUC(0-t): AUC(0–24 h); for AUC(0-t) / AUC(0-inf) / Cmax / MRT last / MRT inf: BBR in plasma; for MRT last: MRT(0–24 h); for MRT inf: MRT(0−∞); for half-life: t1/2, BBR in plasma; for level in plasma (below the lower limit of quantitation): any of the time points
Summary of the method: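 Male ICR mice, fasted 12 h, got a single oral dose of BBR 200 mg/kg + voriconazole 30 mg/kg, with food allowed after 3 h. Retrobulbar blood was drawn into heparinised tubes at 0.17–24 h (11 times) and stored at −20 °C. 100 μL plasma was precipitated with 300 μL methanol containing internal standard. BBR, M1 and M2 were measured by LC-MS/MS, with a curve of 1–1000 ng/mL and a lower limit of quantitation of 1 ng/mL.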

mice gut microbiota = assay: Metabolism of BBR by the mice gut microbiota in vitro; type: in vitro ADME; conditions: BBR 50 mg/mL + voriconazole 3.5 μg/mL vs BBR group
Summary of the method: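 Mouse colon contents were homogenised anaerobically, 1 g in 20 mL autoclaved anaerobic medium, and preincubated 60 min at 37 °C under N₂. 1 mL culture received 10 μL methanol solution (BBR 50 mg/mL + voriconazole 3.5 μg/mL, BBR alone, or methanol control), was sealed and incubated at 37 °C for 12–72 h. It was quenched with methanol, centrifuged, diluted 50-fold and precipitated with methanol plus internal standard. BBR, M1 and M2 were measured by LC-MS/MS (ESI+), curve 1–1000 ng/mL.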

[3] = test system: E. faecalis, S. epidermidis, E. cloacae, and E. faecium; assay: Metabolism of BBR in the four standard bacterial strains; type: in vitro ADME; conditions: BBR 50 mg/mL + voriconazole 3.5 μg/mL, 72 h
Summary of the method: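 Plate-counted strains, equalised in density, were put in anaerobic medium (100 μL culture + 0.9 mL), N₂-flushed, sealed and preincubated 1 h at 37 °C. Each got 10 μL BBR (50 mg/mL solution) ± voriconazole (3.5 μg/mL solution) or methanol control and was incubated 48 and 72 h. It was quenched with 1 mL methanol containing internal standard and centrifuged. BBR, M1 and M2 were measured by LC-MS/MS (curve 1–1000 ng/mL) and % BBR metabolism calculated.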

[4] = test system: mouse intestinal microsomes; assay: Metabolism of BBR in mouse intestinal microsomes in vitro; type: in vitro ADME; conditions: BBR 50 mg/mL + voriconazole 3.5 μg/mL
[5] = feces 24 h after oral BBR, vs control group, P < 0.05
[6] = oral BBR 200 mg/kg + voriconazole 30 mg/kg

CYP51 enzyme lysate, sequence (P10614 2-530): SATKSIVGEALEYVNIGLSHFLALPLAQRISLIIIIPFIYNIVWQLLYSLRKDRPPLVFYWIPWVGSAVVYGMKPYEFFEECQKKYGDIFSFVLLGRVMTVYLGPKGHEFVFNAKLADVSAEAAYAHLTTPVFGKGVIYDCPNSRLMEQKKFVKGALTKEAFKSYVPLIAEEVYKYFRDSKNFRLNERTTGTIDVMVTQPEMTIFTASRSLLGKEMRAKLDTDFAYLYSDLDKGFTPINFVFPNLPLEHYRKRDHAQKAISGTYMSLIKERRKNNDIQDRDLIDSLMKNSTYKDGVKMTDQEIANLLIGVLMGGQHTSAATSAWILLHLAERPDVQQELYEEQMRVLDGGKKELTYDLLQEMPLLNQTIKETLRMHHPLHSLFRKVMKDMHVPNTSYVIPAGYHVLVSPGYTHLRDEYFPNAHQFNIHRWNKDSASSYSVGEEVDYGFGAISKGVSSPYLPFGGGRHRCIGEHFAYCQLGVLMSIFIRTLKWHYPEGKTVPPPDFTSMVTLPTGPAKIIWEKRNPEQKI

For `COc1ccc2cc3[n+](cc2c1OC)CCc1cc2c(cc1-3)OCO2` [BBR, Berberine], the “abundance of Porphyromonadaceae (family level)” value (gut microbiota; after oral BBR, vs control group, P < 0.05 (Fig. S2)) was “significant increase”, the “abundance of the genus Parabacteroides” value (gut microbiota; [5]) was “significant increase” and the “abundances of five genera (Tyzzerella 3, Rikenellaceae RC9 gut group, Roseburia, Tyzzerella, Ruminococcus 1)” value (gut microbiota; [5]) was “significant decrease”. For the same compound, the “share of BBR that could enter the blood (absorption rate)” value [1] was “less than 10%”, the “production ratios of M1 and M2” value (CYP51 enzyme lysate; BBR 10 μg/mL, CYP51 enzyme lysate compared with the control) was “significantly increased” and the “activity of CYP51 compared with that in the strains alone” value (CYP51; four strains incubated with 50 mg/mL BBR for 72 h) was “not significantly different”. It also gave an AUC(0-t) [2, 6] of 299 ± 56.4 ng·h/mL, an AUC(0-t) ([2]; oral BBR 200 mg/kg) of 272 ± 68.4 ng·h/mL and an AUC(0-inf) [2, 6] of 388 ± 103 ng·h/mL. The AUC(0-inf) ([2]; oral BBR 200 mg/kg) was 334 ± 79.3 ng·h/mL, the Cmax [2, 6] was 64.5 ± 20.1 ng/mL and the Cmax ([2]; oral BBR 200 mg/kg) was 44.3 ± 10.4 ng/mL. For the same compound, the MRT last [2, 6] was 6.5 ± 1.4 h, the MRT last ([2]; oral BBR 200 mg/kg) was 7.39 ± 1.71 h and the MRT inf [2, 6] was 10.4 ± 2.32 h. The MRT inf ([2]; oral BBR 200 mg/kg) was 12.7 ± 5.85 h, the half-life [2, 6] was 9.91 ± 5.26 h and the half-life ([2]; oral BBR 200 mg/kg) was 8.44 ± 5.55 h.

For `CC(C)=CCC[C@@H](C)[C@H]1CC[C@@]2(C)C3=C(CC[C@]12C)[C@@]1(C)CC[C@H](O)C(C)(C)[C@@H]1CC3` [Lanosterol], the “production ratio of demethylated metabolite FF-MAS” value (CYP51 enzyme lysate; lanosterol 10 μg/mL, CYP51 enzyme lysate) was “increased significantly”.

In the case of `COc1c(O)ccc2cc3[n+](cc12)CCc1cc2c(cc1-3)OCO2` [M1, Thalifendine], the “level in plasma (below the lower limit of quantitation)” value [2, 6] is reported as under 1 ng/mL.

For `COc1ccc2cc3[n+](cc2c1O)CCc1cc2c(cc1-3)OCO2` [M2, Berberrubine], the “level in plasma (below the lower limit of quantitation)” value [2, 6] was under 1 ng/mL.

For `C[C@@H](c1ncncc1F)[C@](O)(Cn1cncn1)c1ccc(F)cc1F` [voriconazole], the “percentage of residual BBR after the addition of voriconazole” value (mice gut microbiota) was “significantly increased”, the “production of M1 after the addition of voriconazole” value (mice gut microbiota) was “significantly decreased” and the “production of M2 after the addition of voriconazole” value (mice gut microbiota) was “significantly decreased”. For the same compound, the “abundances of Parabacteroides, Tyzzerella 3, Rikenellaceae RC9 gut group, Roseburia, Tyzzerella, Ruminococcus 1 and Porphyromonadaceae after the addition of voriconazole” value (gut microbiota; oral BBR 200 mg/kg + voriconazole 30 mg/kg vs BBR 200 mg/kg (Fig. S3)) was “did not change significantly”, the “CYP51 activity after the addition of voriconazole” value (CYP51; four strains, BBR 50 mg/mL + voriconazole 3.5 μg/mL, 72 h) was “reduced” and the “level of M2 produced by each strain after the addition of voriconazole” value [3] was “below the lower limit of quantitation”. The “level of M1 produced by each strain after the addition of voriconazole” value ([3]; vs BBR group) was “significantly reduced”, the “decrease of production of M1 after adding voriconazole” value (from here on “decrease of production of M1”) ([4]; 30 min) was 21% and the “decrease of production of M2 after adding voriconazole” value (“decrease of production of M2” for short) ([4]; 30 min) was 28%. For the same compound, the “decrease of production of M1” value ([4]; 60 min) was 25%, the “decrease of production of M2” value ([4]; 60 min) was 26% and the “decrease of production of M1” value ([4]; 120 min) was 20%. The “decrease of production of M2” value ([4]; 120 min) was 30%.
